Consider two compounds from ChEMBL document CHEMBL3992558, “Benzimidazole inhibitors from the Niclosamide chemotype inhibit Wnt/β-catenin signaling with selectivity over effects on ATP homeostasis” (Bioorg Med Chem, 2017).

Active and inactive are the calls of the source. No cut-off for these calls is given here.

One series concerns HEK293 (Homo sapiens). The experiment in a line: Effect on ATP homeostasis in human HEK293 cells assessed as reduction in ATP level after 3 hrs in absence of glucose by ATP bioluminescent assay. To be noted: HEK293, 3 h.
Series [1] relates to HCT-116. The experiment in a line: Effect on ATP homeostasis in human HCT116 cells assessed as reduction in ATP level after 3 hrs in absence of glucose by ATP bioluminescent assay. It counts as ADME, cell-based. To be noted: for Activity: human, hct-116, 3 h. The essentials: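 HCT-116 cells attached overnight on poly-D-lysine plates in McCoy's 5A/10% FBS, then switched to glucose-free DMEM with 2mM sodium pyruvate and 2mM L-glutamine containing compound (0.1% final DMSO). After 3 h at 37°C, 5% CO2, cells were lysed in Somatic Cell ATP Releasing Reagent and ATP was read by luciferase bioluminescence, normalized to DMSO control.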

Series [2] has as its system HCT-116. The experiment in a line: Effect on ATP homeostasis in human HCT116 cells assessed as reduction in ATP level at 0.5 to 2 uM after 3 hrs in glucose supplemented media by ATP bioluminescent assay. It counts as ADME, cell-based. To be noted: hct-116, 3 h. The essentials: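 HCT-116 cells attached overnight on poly-D-lysine plates, then treated 3 h at 37°C in DMEM with 2mM sodium pyruvate, 2mM L-glutamine and 5mM glucose (0.1% final DMSO). ATP was read by luciferase bioluminescence after lysis with Somatic Cell ATP Releasing Reagent, normalized to DMSO control.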

For series [3], the species on record is Homo sapiens. The experiment in a line: Inhibition of Wnt/beta-catenin signaling in human HCT116 cells assessed as downregulation of Cyclin D1 protein expression at 5 uM after 18 hrs by Western blot method. The series is classed as cell-based. The essentials:
(§1)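 HCT-116 (McCoy's 5A) or SW480 (MEM) cells, each with 10% FBS, were grown 48 h on poly-D-lysine-coated wells to 60–80% confluency. Fresh medium with compound or DMSO (0.1% final) was added for 18 h. Cytosolic fractions (β-catenin, Axin2) were isolated with hypotonic buffer, or whole cells were lysed in Laemmli buffer (c-Myc, Cyclin D1, Survivin). Immunoblots used β-actin as loading control.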
For orientation: In western blotting, separated proteins are transferred to a membrane and probed.

For series [4], the species on record is Homo sapiens. The experiment in a line: Inhibition of Wnt/beta-catenin signaling in human SW480 cells assessed as downregulation of cytosolic beta-catenin protein expression at 5 uM after 18 hrs by Western blot method. It counts as cell-based. The essentials:
as §1

The species named for series [5] is Homo sapiens. The experiment in a line: Inhibition of Wnt/beta-catenin signaling (unknown origin) expressed in HEK293 cells assessed as inhibition of Wnt3A-stimulated beta-catenin response transcription at 0.63 uM after 6 hrs by TOPflash dual luciferase reporter gene assay relative to control. It counts as cell-based. An outline of the steps:
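TOPFlash/Renilla stable HEK293 cells were split from the same batch as parallel ATP assay plates, attached overnight, then treated 6 h with compound in Wnt-3A conditioned medium. Dual-luciferase read-out was taken relative to the DMSO control. Three separate experiments used different cell batches.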

The species named for series [6] is Homo sapiens. The experiment in a line: Inhibition of Wnt/beta-catenin signaling in human HCT116 cells assessed as downregulation of cytosolic beta-catenin protein expression at 5 uM after 18 hrs by Western blot method. The series is classed as cell-based. The essentials: as §1
Series [7] is filed under the species Homo sapiens. The experiment in a line: Inhibition of Wnt/beta-catenin signaling in human SW480 cells assessed as downregulation of c-Myc protein expression at 5 uM after 18 hrs by Western blot method. The series is classed as cell-based. An outline of the steps:
as §1

The species named for series [8] is Homo sapiens. The experiment in a line: Inhibition of Wnt/beta-catenin signaling in human SW480 cells assessed as downregulation of survivin protein expression at 5 uM after 18 hrs by Western blot method. It counts as cell-based. The essentials: as §1
Series [9] is filed under the species Homo sapiens. The experiment in a line: Inhibition of Wnt/beta-catenin signaling in human SW480 cells assessed as downregulation of Cyclin D1 protein expression at 5 uM after 18 hrs by Western blot method. The series is classed as cell-based. An outline of the steps: as §1
For series [10], the species on record is Homo sapiens. The experiment in a line: Inhibition of Wnt/beta-catenin signaling in human HCT116 cells assessed as downregulation of c-Myc protein expression at 5 uM after 18 hrs by Western blot method. It counts as cell-based. The essentials: as §1
The species entered for series [11] is Homo sapiens. The experiment in a line: Inhibition of Wnt/beta-catenin signaling in human SW480 cells assessed as downregulation of cytosolic Axin2 protein expression at 5 uM after 18 hrs by Western blot method. The series is classed as cell-based. The essentials: as §1
The species named for series [12] is Homo sapiens. The experiment in a line: Inhibition of Wnt/beta-catenin signaling in human HCT116 cells assessed as downregulation of survivin protein expression at 5 uM after 18 hrs by Western blot method. The series is classed as cell-based. The essentials:
as §1

For series [13], the system named is HCT-116. The experiment in a line: Effect on ATP homeostasis in human HCT116 cells assessed as reduction in ATP level at 0.63 uM after 3 hrs in absence of glucose by ATP bioluminescent assay. It counts as ADME, cell-based. To be noted: hct-116, 3 h.
For series [14], the species on record is Homo sapiens. The experiment in a line: (§2) Inhibition of Wnt/beta-catenin signaling (unknown origin) expressed in HEK293 cells assessed as inhibition of Wnt3A-stimulated beta-catenin response transcription after 6 hrs by TOPflash dual luciferase reporter gene assay. The series is classed as cell-based. The essentials: (§3)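 HEK293 cells stably carrying p8xTOPFlash and Renilla pRL-TK were seeded at confluency and given Wnt-3A conditioned medium (from L Wnt-3A cells) containing compound, 0.04–10 μM, or DMSO for 6 h. Lysates were read by dual-luciferase assay. The DMSO/Wnt3A signal was set as 100%, and curves were fit (mean ± SEM, n ≥ 3). Percent inhibition at 10 μM was reported where no IC50 could be fitted.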
A general note: In a reporter assay the amount or activity of a reporter protein is the signal.

Series [15] can be described thus: as §2. The series is classed as cell-based. To be noted: Homo sapiens, HEK293, 6 h. The essentials: as §3
The species entered for series [16] is Homo sapiens. The experiment in a line: Inhibition of Wnt/beta-catenin signaling in human U2OS cells expressing GFP-fused Fzd1 assessed as GFP-Fzd1 internalization by measuring number of punctate formed at 12.5 uM after 6 hrs by confocal microscopic method. It counts as cell-based. The essentials: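 U2OS cells stably expressing Frizzled1-GFP were plated in confocal dishes for 24 h, then treated with 12.5 μM compound in DMSO or DMSO for 6 h at 37°C and fixed in 4% paraformaldehyde. Confocal images (488-nm excitation) were read twice, blinded, and punctate was scored versus control on a 0–5 scale (0, 1, 3, 5).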

For series [17], the species on record is Homo sapiens. The experiment in a line: Inhibition of Wnt/beta-catenin signaling in human HCT116 cells assessed as downregulation of cytosolic Axin2 protein expression at 5 uM after 18 hrs by Western blot method. It counts as cell-based. The essentials:
as §1

The subject of series [18] is HCT-116. The experiment in a line: Effect on ATP homeostasis in human HCT116 cells assessed as reduction in ATP level at 0.31 uM after 3 hrs in absence of glucose by ATP bioluminescent assay. It counts as ADME, cell-based. To be noted: hct-116, 3 h.

In general, EC50 refers to the midpoint of the concentration-response curve. The term IC50 denotes the concentration that inhibits the measured activity by half. On to `O=[N+]([O-])c1ccc2[nH]c(-c3cc(F)ccc3O)nc2c1`, for which the EC50 with HEK293 (Homo sapiens) is more than 5 µM. For the same compound, the concentration for half-maximal inhibition (IC50) in the series with HCT-116 [1] (Homo sapiens, HCT-116, 3 h) is 6 µM; in series [15], 0.62 to 1.15 µM. Besides, the Activity result is “Dose-dependent effect” in the series with HCT-116 [1], “Non-Toxic” in the series on HCT-116 [2], “Non-Toxic” in the series with HCT-116 [13] and 2 in the series filed under Homo sapiens [16]. Moreover, the inhibition result in the series filed under Homo sapiens [3], in the series filed under Homo sapiens [4], in the series listed under Homo sapiens [5], in the series filed under Homo sapiens [6], in the series filed under Homo sapiens [7] and in the series filed under Homo sapiens [8] was “Active” in each case. Further, the inhibition entry in the series listed under Homo sapiens [9], in the series filed under Homo sapiens [10], in the series listed under Homo sapiens [11], in the series filed under Homo sapiens [12] and in the series listed under Homo sapiens [17] was “Active” throughout. In the series filed under Homo sapiens [14], the inhibition entry was “Dose-dependent effect”.

In the case of `O=[N+]([O-])c1ccc2[nH]c(-c3cc(Cl)ccc3O)nc2c1`, the values for the Activity result in the series with HCT-116 [1], in the series on HCT-116 [2] and in the series with HCT-116 [18] were “Dose-dependent effect”, “Non-Toxic” and “Non-Toxic”, respectively.
